Measured values: ChEMBL document CHEMBL4376826 (J Med Chem, 2020)
Converted amounts (≈) assume the structure as drawn. The source made the active and inactive calls. No cut-off for these calls is given here.

Key:
[1] = molecular target: CYP1A2 (Homo sapiens, UniProt P05177); assay: Drug metabolism assessed as human CYP1A2-mediated metabolism by measuring half life; format: ADME; settings: human CYP1A2 enzyme
[2] = molecular target: CYP3A4 (Homo sapiens, UniProt P08684); assay: Drug metabolism assessed as human CYP3A4-mediated metabolism by measuring half life; format: ADME; settings: human CYP3A4 enzyme
Sequence of CYP3A4 (P08684 whole entry): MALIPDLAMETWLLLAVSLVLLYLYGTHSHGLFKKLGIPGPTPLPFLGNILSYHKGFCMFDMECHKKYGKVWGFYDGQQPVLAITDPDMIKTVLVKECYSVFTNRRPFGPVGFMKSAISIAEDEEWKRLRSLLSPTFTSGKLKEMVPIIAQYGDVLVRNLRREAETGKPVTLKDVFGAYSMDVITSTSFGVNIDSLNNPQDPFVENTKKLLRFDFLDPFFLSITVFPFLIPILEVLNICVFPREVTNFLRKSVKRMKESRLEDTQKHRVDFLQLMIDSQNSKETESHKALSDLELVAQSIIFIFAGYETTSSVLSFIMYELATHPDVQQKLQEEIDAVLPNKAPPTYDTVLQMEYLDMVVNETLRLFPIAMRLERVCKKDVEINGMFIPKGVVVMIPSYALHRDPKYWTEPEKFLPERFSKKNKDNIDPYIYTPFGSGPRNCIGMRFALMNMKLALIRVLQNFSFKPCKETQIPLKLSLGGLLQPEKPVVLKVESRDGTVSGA

[3] = molecular target: T1, Cytochrome P450 1A2 (Homo sapiens, UniProt P05177); assay: Drug metabolism assessed as human CYP1A2-mediated metabolism by measuring DHD1 formation; format: ADME; settings: recombinant enzyme
T1 sequence (P05177 whole entry): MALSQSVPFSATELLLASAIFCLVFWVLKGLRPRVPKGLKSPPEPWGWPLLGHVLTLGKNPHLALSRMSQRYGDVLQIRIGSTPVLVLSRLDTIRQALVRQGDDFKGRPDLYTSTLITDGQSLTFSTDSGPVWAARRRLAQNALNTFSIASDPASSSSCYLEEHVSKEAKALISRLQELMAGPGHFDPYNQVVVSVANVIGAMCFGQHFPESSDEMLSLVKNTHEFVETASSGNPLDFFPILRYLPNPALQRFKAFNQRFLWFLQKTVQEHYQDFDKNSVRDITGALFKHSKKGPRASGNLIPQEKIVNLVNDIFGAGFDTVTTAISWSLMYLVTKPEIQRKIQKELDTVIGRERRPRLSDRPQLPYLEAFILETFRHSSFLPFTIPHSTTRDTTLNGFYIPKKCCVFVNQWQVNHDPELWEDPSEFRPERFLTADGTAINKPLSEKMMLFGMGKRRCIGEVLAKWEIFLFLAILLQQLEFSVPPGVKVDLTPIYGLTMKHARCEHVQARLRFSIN

[4] = system: Rattus norvegicus; assay: Effect on total cytochrome P450 content in rat at 2000 mg/kg/day, po for 28 days; format: ADME, organism-based; settings: in vivo, 672 h
Summary of the method: (§1)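 Rats dosed 2000 mg/kg/day by oral gavage for 28 days; liver microsomes prepared, microsomal protein concentration and total P450 content measured.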

[5] = molecular target: Cytochrome P450 1A1 (Homo sapiens, UniProt P04798); assay: Drug metabolism assessed as human CYP1A1-mediated metabolism by measuring DHD3 formation; format: ADME; settings: recombinant enzyme
Sequence of Cytochrome P450 1A1 (P04798 whole entry): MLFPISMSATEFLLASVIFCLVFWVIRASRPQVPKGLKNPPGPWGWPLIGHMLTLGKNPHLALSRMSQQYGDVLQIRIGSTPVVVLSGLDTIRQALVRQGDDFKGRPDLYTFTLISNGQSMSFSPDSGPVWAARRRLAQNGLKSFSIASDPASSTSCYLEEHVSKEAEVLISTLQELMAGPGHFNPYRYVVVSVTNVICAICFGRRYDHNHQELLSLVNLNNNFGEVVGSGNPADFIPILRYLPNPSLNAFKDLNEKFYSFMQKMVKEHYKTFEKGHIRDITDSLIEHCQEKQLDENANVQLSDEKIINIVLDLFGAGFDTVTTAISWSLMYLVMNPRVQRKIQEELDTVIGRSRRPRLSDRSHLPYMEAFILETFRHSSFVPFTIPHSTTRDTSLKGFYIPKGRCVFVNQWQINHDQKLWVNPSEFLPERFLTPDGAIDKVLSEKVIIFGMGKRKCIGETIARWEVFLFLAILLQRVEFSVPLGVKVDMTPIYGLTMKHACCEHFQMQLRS

[6] = molecular target: CYP2C8 (Homo sapiens, UniProt P10632); assay: Drug metabolism assessed as human CYP2C8-mediated metabolism by measuring half life; format: ADME; settings: human CYP2C8 enzyme
Sequence of CYP2C8 (P10632 whole entry): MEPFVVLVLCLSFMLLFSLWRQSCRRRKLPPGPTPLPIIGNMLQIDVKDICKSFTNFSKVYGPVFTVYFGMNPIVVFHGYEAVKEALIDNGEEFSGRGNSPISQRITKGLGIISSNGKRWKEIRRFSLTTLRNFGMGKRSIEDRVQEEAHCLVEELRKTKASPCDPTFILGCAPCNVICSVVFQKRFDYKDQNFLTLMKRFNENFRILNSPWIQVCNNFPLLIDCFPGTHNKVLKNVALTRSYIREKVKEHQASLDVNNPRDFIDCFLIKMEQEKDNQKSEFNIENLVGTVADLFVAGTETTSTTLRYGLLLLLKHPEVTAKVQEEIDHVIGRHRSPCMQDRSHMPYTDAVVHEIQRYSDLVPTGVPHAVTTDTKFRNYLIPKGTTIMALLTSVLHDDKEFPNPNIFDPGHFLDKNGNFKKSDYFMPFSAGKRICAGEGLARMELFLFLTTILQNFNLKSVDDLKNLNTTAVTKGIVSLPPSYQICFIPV

[7] = Induction of CYP3A enzymes in minipig assessed as increase in testosterone hydroxylase activity at 500 mg/kg/day, po for 39 weeks relative to control; format: ADME, organism-based, Sus scrofa domesticus; settings: pig, in vivo, 6552 h
[8] = molecular target: T1, Cytochrome P450 1A2; assay: Inhibition of CYP1A2 in human liver microsomes; format: ADME
[9] = Induction of CYP2E1 enzymes in minipig assessed as increase in 11-hydroxylase activity at 500 mg/kg/day, po for 39 weeks relative to control; format: ADME, organism-based, Sus scrofa domesticus; settings: pig, in vivo, 6552 h
[10] = Intrinsic clearance in human liver S9 fraction; format: ADME, subcellular; settings: read-out: CLH
[11] = Drug metabolism in human liver microsomes assessed as metabolite retention time incubation for 45 mins; format: ADME, Microsome; settings: 0.75 h
Summary of the method: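 Incubation of substrate in pooled male and female human liver microsomes for 45 min; parent and metabolite resolved by LC-MS, metabolite identified by retention time and [M+H]+ ion.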

[12] = Drug level in rat plasma at 2000 mg/kg, po measured after 24 hrs; format: ADME, organism-based; settings: in vivo
[13] = molecular target: CYP2B6 (Homo sapiens, UniProt P20813); assay: Drug metabolism assessed as human CYP2B6-mediated metabolism by measuring half life; format: ADME; settings: human CYP2B6 enzyme
Sequence of CYP2B6 (P20813 whole entry): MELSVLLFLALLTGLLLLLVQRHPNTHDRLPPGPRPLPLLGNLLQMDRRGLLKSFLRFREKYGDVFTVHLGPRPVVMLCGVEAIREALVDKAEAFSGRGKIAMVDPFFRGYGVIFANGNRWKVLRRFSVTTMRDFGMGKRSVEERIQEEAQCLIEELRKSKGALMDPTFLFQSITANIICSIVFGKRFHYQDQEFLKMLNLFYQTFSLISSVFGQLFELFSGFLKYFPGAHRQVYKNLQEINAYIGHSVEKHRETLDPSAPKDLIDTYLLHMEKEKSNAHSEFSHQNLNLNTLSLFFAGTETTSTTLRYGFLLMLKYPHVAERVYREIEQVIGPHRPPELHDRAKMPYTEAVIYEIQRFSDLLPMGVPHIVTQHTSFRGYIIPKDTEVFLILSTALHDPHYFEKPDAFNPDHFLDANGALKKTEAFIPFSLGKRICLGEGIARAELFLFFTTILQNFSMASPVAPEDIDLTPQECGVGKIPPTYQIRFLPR

[14] = molecular target: Cytochrome P450 2C9 (Homo sapiens, UniProt P11712); assay: Drug metabolism assessed as human CYP2C9-mediated metabolism by measuring DHD3 formation; format: ADME; settings: recombinant enzyme
Sequence of Cytochrome P450 2C9 (P11712 whole entry): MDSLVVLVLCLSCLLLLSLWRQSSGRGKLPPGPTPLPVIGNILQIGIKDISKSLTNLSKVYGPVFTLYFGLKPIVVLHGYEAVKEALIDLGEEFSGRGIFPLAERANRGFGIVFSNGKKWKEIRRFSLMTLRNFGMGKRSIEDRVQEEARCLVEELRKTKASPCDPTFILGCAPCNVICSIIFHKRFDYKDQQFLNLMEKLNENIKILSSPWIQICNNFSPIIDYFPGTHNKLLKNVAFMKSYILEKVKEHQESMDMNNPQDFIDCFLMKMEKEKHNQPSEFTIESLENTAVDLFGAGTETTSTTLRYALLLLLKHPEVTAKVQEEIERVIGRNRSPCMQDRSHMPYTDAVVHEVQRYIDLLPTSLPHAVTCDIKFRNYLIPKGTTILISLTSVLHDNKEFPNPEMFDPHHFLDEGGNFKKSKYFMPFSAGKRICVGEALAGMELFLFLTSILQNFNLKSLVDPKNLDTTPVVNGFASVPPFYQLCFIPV

[15] = molecular target: CYP2C9 (Homo sapiens, UniProt P11712); assay: Drug metabolism assessed as human CYP2C9-mediated metabolism by measuring half life; format: ADME; settings: human CYP2C9 enzyme
Sequence of CYP2C9 (P11712 whole entry): as above

[16] = Half life in mouse liver S9 fraction; format: ADME, subcellular
Summary of the method: (§2)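 Metabolic stability of the dihydrodiols measured in vitro with mouse and human liver S9 fractions and with mouse and human hepatocytes; half-life from substrate depletion.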

[17] = Drug metabolism in rat plasma assessed as formation of O-glucuronide conjugate of aromatized diol at 2000 mg/kg, po dosed for 28 days; format: ADME, organism-based; settings: in vivo, 672 h
[18] = Intrinsic clearance in human liver microsomes; format: ADME, Microsome; settings: read-out: CLH
[19] = Induction of CYP4A enzymes in minipig assessed as increase in 12-hydroxylase activity at 500 mg/kg/day, po for 39 weeks relative to control; format: ADME, organism-based, Sus scrofa domesticus; settings: pig, in vivo, 6552 h
[20] = system: Rattus norvegicus; assay: Effect on microsomal protein concentrations in rat at 2000 mg/kg/day, po for 28 days; format: ADME, organism-based; settings: in vivo, 672 h; summary of the method: as §1
[21] = Intrinsic clearance in human liver microsomes in presence of CYP2D6 inhibitor Quinidine; format: ADME, Microsome; settings: with Quinidine (CYP2D6 inhibitor), read-out: CLH
[22] = molecular target: T2, Cytochrome P450 2B6 (Homo sapiens, UniProt P20813); assay: Drug metabolism assessed as human CYP2B6-mediated metabolism by measuring DHD3 formation; format: ADME; settings: recombinant enzyme
T2 sequence (P20813 whole entry): as the sequence (P20813 whole entry) above

[23] = Intrinsic clearance in human liver microsomes in presence of CYP1A inhibitor alpha-naphthoflavone; format: ADME, Microsome; settings: with alpha-naphthoflavone (CYP1A inhibitor), read-out: CLH
[24] = molecular target: Cytochrome P450 2C19 (Homo sapiens, UniProt P33261); assay: Drug metabolism assessed as human CYP2C19-mediated metabolism by measuring DHD3 formation; format: ADME; settings: recombinant enzyme
Sequence of Cytochrome P450 2C19 (P33261 whole entry): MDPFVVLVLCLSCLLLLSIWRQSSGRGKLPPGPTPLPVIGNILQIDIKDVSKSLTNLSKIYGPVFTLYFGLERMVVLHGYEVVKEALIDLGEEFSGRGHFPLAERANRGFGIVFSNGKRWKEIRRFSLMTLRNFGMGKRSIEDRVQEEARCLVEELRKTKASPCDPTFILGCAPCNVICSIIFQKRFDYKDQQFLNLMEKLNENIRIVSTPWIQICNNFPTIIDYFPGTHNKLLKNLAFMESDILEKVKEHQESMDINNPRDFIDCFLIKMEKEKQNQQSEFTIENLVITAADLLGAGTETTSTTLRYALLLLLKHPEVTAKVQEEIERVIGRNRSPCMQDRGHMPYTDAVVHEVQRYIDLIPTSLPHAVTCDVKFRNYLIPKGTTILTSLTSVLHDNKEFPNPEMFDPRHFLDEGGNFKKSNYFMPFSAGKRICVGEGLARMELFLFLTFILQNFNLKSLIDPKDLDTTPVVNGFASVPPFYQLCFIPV

[25] = Effect on total cytochrome P450 content in minipig at 500 mg/kg/day, po for 39 weeks; format: ADME, organism-based, Sus scrofa domesticus; settings: pig, in vivo, 6552 h
[26] = molecular target: T2, Cytochrome P450 2B6; assay: Drug metabolism assessed as human CYP2B6-mediated metabolism by measuring DHD1 formation; format: ADME; settings: recombinant enzyme
[27] = Permeability at pH 7.4 by PAMPA; format: ADME; settings: read-out: permeability
[28] = Kinetic aqueous solubility of the compound; format: physicochemical; settings: buffer; read-out: Kinetic_solubility
[29] = Drug metabolism in beta-naphthoflavone/phenobarbital-induced rat liver S9 fraction assessed as compound-D1 formation at 100 ug/ml in presence of NADPH measured after 4 hrs by UV-Vis spectroscopy; format: ADME, subcellular; settings: s9, 4 h
[30] = Drug metabolism in beta-naphthoflavone/phenobarbital-induced rat liver S9 fraction assessed as compound-D2 formation at 100 ug/ml in presence of NADPH measured after 4 hrs by UV-Vis spectroscopy; format: ADME, subcellular; settings: s9, 4 h
[31] = system: UDP-glucuronosyltransferases (UGTs); assay: Drug metabolism assessed as human UGT-mediated metabolism by measuring half life for DHD3 formation; format: ADME, protein assay
[32] = molecular target: CYP2C19 (Homo sapiens, UniProt P33261); assay: Drug metabolism assessed as human CYP2C19-mediated metabolism by measuring half life; format: ADME; settings: human CYP2C19 enzyme
Sequence of CYP2C19 (P33261 whole entry): as above

[33] = molecular target: T3, Cytochrome P450 2D6 (Homo sapiens, UniProt P10635); assay: Drug metabolism assessed as human CYP2D6-mediated metabolism by measuring DHD3 formation; format: ADME; settings: recombinant enzyme
T3 sequence (P10635 whole entry): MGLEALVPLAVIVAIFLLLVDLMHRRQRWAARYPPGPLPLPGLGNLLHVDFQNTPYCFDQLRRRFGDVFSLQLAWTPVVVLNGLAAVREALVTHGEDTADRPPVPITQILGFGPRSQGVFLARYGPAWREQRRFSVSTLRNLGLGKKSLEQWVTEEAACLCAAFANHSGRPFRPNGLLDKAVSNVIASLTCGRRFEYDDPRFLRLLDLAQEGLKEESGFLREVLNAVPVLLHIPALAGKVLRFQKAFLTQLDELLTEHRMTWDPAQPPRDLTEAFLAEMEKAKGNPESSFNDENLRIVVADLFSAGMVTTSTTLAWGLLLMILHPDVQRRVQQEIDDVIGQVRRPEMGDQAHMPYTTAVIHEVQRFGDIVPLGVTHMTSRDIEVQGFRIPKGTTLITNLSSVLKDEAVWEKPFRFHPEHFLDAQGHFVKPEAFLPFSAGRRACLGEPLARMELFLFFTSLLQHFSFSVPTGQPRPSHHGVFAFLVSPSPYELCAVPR

[34] = Intrinsic clearance in mouse liver S9 fraction; format: ADME, subcellular; settings: read-out: CLH
[35] = Induction of CYP1A1/2 enzymes in male minipig assessed as increase in EROD enzyme activity at 500 mg/kg/day, po for 39 weeks relative to control; format: ADME, organism-based, Sus scrofa domesticus; settings: pig, in vivo, 6552 h
[36] = molecular target: Cytochrome P450 2C8 (Homo sapiens, UniProt P10632); assay: Drug metabolism assessed as human CYP2C8-mediated metabolism by measuring DHD3 formation; format: ADME; settings: recombinant enzyme
Sequence of Cytochrome P450 2C8 (P10632 whole entry): as the sequence (P10632 whole entry) above

[37] = Protein binding in human plasma assessed as bound fraction; format: ADME, cell-free; settings: read-out: PPB (converted)
Summary of the method: (§3)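 Binding measured in 100% plasma; reported as fraction bound.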

[38] = molecular target: CYP1A1 (Homo sapiens, UniProt P04798); assay: Drug metabolism assessed as human CYP1A1-mediated metabolism by measuring half life; format: ADME; settings: human CYP1A1 enzyme
Sequence of CYP1A1 (P04798 whole entry): as the sequence (P04798 whole entry) above

[39] = Protein binding in mouse plasma assessed as bound fraction; format: ADME, cell-free; settings: read-out: PPB (converted); summary of the method: as §3
[40] = Effect on microsomal protein concentrations in minipig at 500 mg/kg/day, po for 39 weeks; format: ADME, organism-based, Sus scrofa domesticus; settings: pig, in vivo, 6552 h
[41] = species on record: Homo sapiens; assay: Substrate activity at MDR4 (unknown origin)
[42] = Induction of CYP2B enzymes in male minipig assessed as increase in PROD enzyme activity at 500 mg/kg/day, po for 39 weeks relative to control; format: ADME, organism-based, Sus scrofa domesticus; settings: pig, in vivo, 6552 h
[43] = Intrinsic clearance in human liver microsomes in presence of CYP2B6 inhibitor Ticlopidine; format: ADME, Microsome; settings: with Ticlopidine (CYP2B6 inhibitor), read-out: CLH
[44] = molecular target: T3, Cytochrome P450 2D6; assay: Drug metabolism assessed as human CYP2D6-mediated metabolism by measuring DHD1 formation; format: ADME; settings: recombinant enzyme
[45] = Drug metabolism in rat plasma assessed as formation of glucuronide conjugate of dihydrodiol at 2000 mg/kg, po dosed for 28 days; format: ADME, organism-based; settings: in vivo, 672 h
[46] = molecular target: Cytochrome P450 3A4 (Homo sapiens, UniProt P08684); assay: Drug metabolism assessed as human CYP3A4-mediated metabolism by measuring DHD3 formation; format: ADME; settings: recombinant enzyme
Sequence of Cytochrome P450 3A4 (P08684 whole entry): as the sequence (P08684 whole entry) above

[47] = molecular target: T1, Cytochrome P450 1A2; assay: Drug metabolism assessed as human CYP1A2-mediated metabolism by measuring DHD3 formation; format: ADME; settings: recombinant enzyme
[48] = molecular target: CYP2D6 (Homo sapiens, UniProt P10635); assay: Drug metabolism assessed as human CYP2D6-mediated metabolism by measuring half life; format: ADME; settings: human CYP2D6 enzyme
Sequence of CYP2D6 (P10635 whole entry): as the sequence (P10635 whole entry) above

[49] = Half life in human liver S9 fraction; format: ADME, subcellular; summary of the method: as §2

CCS(=O)(=O)c1ccc2oc(-c3ccc4ccccc4c3)nc2c1 [EZUTROMID]
half-life [1]: 2.62 min
half-life [2]: ≥ 3 h
Drug metabolism [3]: Metabolite_Detected
Activity [4]: Non-Toxic
Drug metabolism [5]: Metabolite_Notdetected
half-life [6]: ≥ 3 h
Activity [7]: Not Active
IC50 [8]: 5.4 µM
Activity [9]: Not Active
microsomal CLint [10]: 14 µL/min/mg
Retention_time [11]: 5.7 min
Drug uptake [12]: 38 to 89%
half-life [13]: ≥ 3 h
Drug metabolism [14]: Metabolite_Notdetected
half-life [15]: ≥ 3 h
half-life [16]: 1.23 h
Drug metabolism [17]: Metabolite_Detected
microsomal CLint [18]: 50.7 µL/min/mg
Activity [19]: Not Active
Activity [20]: Non-Toxic
microsomal CLint [21]: 35.1 µL/min/mg
Drug metabolism [22]: Metabolite_Notdetected
microsomal CLint [23]: 5.06 µL/min/mg
Drug metabolism [24]: Metabolite_Notdetected
Activity [25]: Non-Toxic
Drug metabolism [26]: Metabolite_Detected
Papp [27]: 9.5 ×10⁻⁶ cm/s
solubility kinetic [28]: 1 to 2 µM (≈ 0.337 to 0.675 µg/mL)
Drug metabolism [29]: Metabolite_Detected
Drug metabolism [30]: Metabolite_Detected
t1/2 [31]: > 4 h
half-life [32]: ≥ 3 h
Drug metabolism [33]: Metabolite_Notdetected
microsomal CLint [34]: 19 µL/min/mg
Activity [35]: Not Active
Drug metabolism [36]: Metabolite_Notdetected
fraction unbound [37]: 0.01
half-life [38]: 2.16 min
fraction unbound [39]: 0.005
Activity [40]: Non-Toxic
Activity [41]: inactive
Activity [42]: Not Active
microsomal CLint [43]: 21.4 µL/min/mg
Drug metabolism [44]: Metabolite_Detected
Drug metabolism [45]: Metabolite_Detected
Drug metabolism [46]: Metabolite_Notdetected
Drug metabolism [47]: Metabolite_Notdetected
half-life [48]: ≥ 3 h
half-life [49]: 1.68 h
